Screens as filed in PubChem BioAssay.
T cruzi repl = T. cruzi replication inhibition; T. cruzi beta-gal in NIH3T3, luminescence, 90 h; inhibition, % (test concentration not listed); hit rate 1.4% among 300,000; AID 1885;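 active = mean inhibition across valid replicates above about 55%, limit read from the data; inconclusive = mean below that limit but half or more replicates reach it; inactive = mean below it, under half of replicates reach it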;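 note: signal also drops with host cell toxicity which is not excluded here; 0% = plate median of DMSO wells and 100% = zero luminescence signal; higher percent means less beta-gal luminescence so fewer parasites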
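assay system = mouse NIH/3T3 fibroblasts infected with β-gal-expressing T. cruzi Tulahuen C4 | input = 5,000 NIH/3T3 host cells per well | buffer or medium = DMEM plus 2% FBS | timing = 3 h host attachment, then at least 90 h co-culture | measured by = GalScreen luminescence, 60 min | evaluation = luminescence reflecting intracellular parasite burden, expressed as percent inhibition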
PolyA inhibitor = yeast polyadenylation inhibition; S. cerevisiae SKY197-pL101 polyadenylation reporter, beta-gal luminescence; efflux-impaired pdr1/pdr3 knockout yeast; score 100 = 6 SD above DMSO; activity score, % at 12 µM; hit rate 0.02% among 300,000;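 active = lowest replicate activity score at least 50, where 100 means six control SD above control mean; inconclusive = lowest score under 50 but half or more replicates reach 50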;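 note: yeast exposed to compound for 9 h at 30 °C; higher score means more reporter readthrough which indicates perturbed polyadenylation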
L major viab = Leishmania major promastigote growth inhibition; Leishmania major promastigotes, resazurin fluorescence viability; hit rate 9% among 200,000; inhibition, % at 10 µM; in the data active = inhibition above about 50%;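 note: promastigotes grown with compound for 44 hours at 28 °C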
Calb FLC = affects C. albicans growth with fluconazole; C. albicans CaCi-2 + fluconazole, Alamar Blue growth, 48 h; growth inhibition, % (concentration not given with the values); hit rate 0.57% among 300,000; AID 1979;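 active = growth inhibition above about 58% in most replicates, limit read from the data, passing the limit was not always enough; inconclusive = exactly half the replicates above a set limit; inactive = most replicates below a set limit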;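 note: all wells also contain fluconazole at 8 µg/ml as a sub-toxic cotreatment; 0% = median of DMSO wells and 100% = median of geldanamycin control wells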
NALP1 yeast inh = blocks the NALP1 inflammasome reconstituted in yeast. inhibition, % at 10 µM. hit rate 0.61% among 280,000. S. cerevisiae NALP1/ASC/caspase-1 growth, X-gal OD620, 72 h. AID 2071; in the data active = inhibition mostly above about 24%, no sharp cut-off; inactive = mostly below about 32%
NALP3 yeast inh = inhibitors of NALP3 inflammasome in yeast; hit rate 0.39% among 330,000; Yeast reconstituted NLRP3/ASC/caspase-1, beta-gal luminescence, 24 h; inhibition, % at 10 µM;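 active = inhibition of 50% or more; inactive = inhibition below 50%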;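 note: plate controls were induced DMSO wells for no effect and uninduced yeast grown without galactose for full effect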
Numbers without * were called inactive; ? = inconclusive; . = no result given. Shown is part of a subset that was picked to be rich in hits.

SMILES	T cruzi repl	PolyA inhibitor	L major viab	Calb FLC	NALP1 yeast inh	NALP3 yeast inh
CC1(C)CC(CCNC(=O)CCl)(c2ccccc2)CCO1 (configuration not stated)	13	-5	.	-4	-1	17
Cc1cc(C(=O)CCl)c(C)n1-c1ccon1	5	-17	97*	-6	-15	.
Cn1cc(C(CO)Cc2ccccc2)c2ccccc21 (configuration not stated)	.	.	.	.	.	30
CC/C(O)=C1\C(=O)CC(c2ccccc2)CC1=NC(C)C (configuration not stated)	-1	-13	59*	11	25	6
C=CCn1c(=O)/c(=C/c2ccc(F)cc2)s/c1=C(\C#N)c1nnc2n1CCCCC2	20	0	61*	-3	15	8
NC(=O)c1ccc(-n2nnnc2SCC(=O)Nc2ccccc2)cc1	5	2	.	-3	19	15
CC(C)NCCOCCOc1ccc(Cl)cc1Br	50	12	95*	-21	48	29
Cc1cccc(NC(=S)NNC(=O)c2cc3c(s2)CCC(C)C3)c1C (configuration not stated)	17	1	14	110*	-8	-5
CCCCCCSc1ccc([C@H]2N[C@@](C)(C(=O)OC)[C@H]3C(=O)N(C)C(=O)[C@@H]23)cc1	27	15	.	-1	.	18
CN(C)C(=O)c1ccc(NC(=O)COc2cccc3c2OC(C)(C)C3)cc1	.	.	.	.	.	3
Cc1ccc(Cl)cc1NC(=O)Cn1nc(-c2cccs2)ccc1=O	23	-5	.	-7	12	5
Nc1c(C(=O)OCC2CCCO2)c2nc3ccccc3nc2n1-c1ccc2c(c1)OCCO2 (configuration not stated)	1	-6	54*	8	6	-2
O=C(c1ccccc1)c1c[nH]c(C(=O)C(Cl)(Cl)Cl)c1	-5	25	87*	-14	-10	-10
O=C(c1cc(C2CC2)nc2ccccc12)N1N=C(C(F)F)CC1(O)C(F)F (configuration not stated)	-7	6	14	3	7	8
O=C(Nc1ccc(Cl)c(C(F)(F)F)c1)NC1CC2CCCC(C1)N2C1CC1 (configuration not stated)	33	3	60*	.	.	8
CC1CCCN(C(=O)CN2CCC(c3nc4ccc(Cl)cc4[nH]3)CC2)C1 (configuration not stated)	13	-14	.	1	.	-1
CCOC(=O)c1c2c(n(C)c1COC)C(=O)C(=O)c1ccc(Br)cc1-2	-14	3	100*	-36	.	12
CN(C)S(=O)(=O)c1cccc(-c2csc(N/N=C/c3ccco3)n2)c1	-4	6	.	-8	18	1
O=C(Nc1cccc(-c2cnc3ccccc3n2)c1)c1cccc(NC(=O)c2ccco2)c1	26	-17	69*	57	-4	18
CC1=CC(C)(C)N2C(=O)C3(C(C#N)=C(N)Oc4cc(O)ccc43)c3cccc1c32 (configuration not stated)	11	9	56*	-11	10	-6
COc1ccc(Br)cc1CNC(=O)Nc1cccs1	12	-15	54*	-35	1	8
N=c1c2ccccc2nc2n1CCCCCCCCCCC2	38	12	.	55	.	14
Cc1cc(C(=O)CN2C(=O)NC(c3ccccc3)(c3ccccc3)C2=O)c(C)n1Cc1ccco1	?	14	52*	-26	23	7
COC(=O)COc1ccc(S(=O)(=O)NC2CCCCCC2)cc1	-26	-3	8	3	6	6
CCN(CC)c1ccc(NC(=O)C2=CCN(S(=O)(=O)c3ccc(F)cc3)CC2)c(C)c1	8	-6	11	-1	30	12
SMILES	T cruzi repl	PolyA inhibitor	L major viab	Calb FLC	NALP1 yeast inh	NALP3 yeast inh
CN(C)CCCN(C(=O)c1ccco1)c1nc2cc3c(cc2s1)OCO3	57*	-14	.	-12	20	19
Cc1ccc(C(OCC(O)CN2CCCCC2)c2ccccc2)cc1 (configuration not stated)	17	18	.	-1	12	2
O=C(Nc1ccccc1)NC1CCN(Cc2ccccc2)CC1	46	16	29	?	4	-1
CCOC(=O)C1=C(C)OC(N)=C(C#N)C1c1cc(Cl)c(OCC(N)=O)c(OC)c1 (configuration not stated)	1	-3	3	-8	9	20
c1ccc(-c2nc(NCCCn3ccnc3)c3ccccc3n2)cc1	20	1	54*	9	-4	17
COC(=O)c1ccc(CNC(=O)COC(=O)c2ccccc2-c2ccccc2)cc1	0	4	.	0	.	14
Cc1cc(C)nc(SC2c3cccc4cccc(c34)C2NS(=O)(=O)c2ccccc2)n1 (configuration not stated)	57*	-21	25	11	27	-8
COc1ccc(OCCCNCCc2ccccc2)cc1	?	1	-11	-21	4	12
CC(=O)Nc1ccc(S(=O)(=O)N2CCSC2c2ccccc2Cl)cc1 (configuration not stated)	0	5	64*	5	4	10
O=C(COC(=O)Cc1ccccc1F)NC(=O)NC1CCCC1	.	.	.	.	.	9
CN(C)c1oc(-c2ccc(OCc3ccc(Cl)cc3)cc2)nc1C#N	63*	-1	-3	3	16	-6
CC1CCC(NCCNC(=O)c2ccco2)CC1 (configuration not stated)	-19	7	.	2	15	11
Cc1cc(N2CCN(C)CC2)nc2ccc(NC(=O)c3ccccc3F)cc12	65*	3	42	-5	9	6
Cc1nn(Cc2ccc(F)cc2)c(C)c1NC(=O)c1cnn2c1NC(c1ccccc1)CC2C(F)(F)F (configuration not stated)	26	18	73*	-2	16	-2
Cc1cccc(/C=C/C(=O)c2ccc(NC3=NCCCS3)cc2)c1	55*	.	77*	.	62*	28
O=C(NCc1ccco1)C1CCCN(S(=O)(=O)c2cccc3cccnc23)C1 (configuration not stated)	3	-6	-7	-2	-9	31
Cc1ccccc1NC(=S)N1CCCN(Cc2ccc(F)cc2)C1	22	-15	86*	-1	2	-5
CN(C)/C=C1\C(=O)Oc2ccccc2C1=O	-27	10	.	39	.	17
CCN(CC)C(=O)C1CCCN(c2ccc([N+](=O)[O-])cc2)C1 (configuration not stated)	-3	-11	-7	-6	35*	23
Brc1ccc(-c2nnc(-c3ccccc3)c(N3CCSCC3)n2)cc1	26	-15	11	-8	5	-14
CCn1cc(C(=O)OCC(=O)Nc2ccc(C(C)C)cc2)c(=O)c2ccc(C)nc21	-6	-6	-9	?	25*	9
COc1ccc(Cn2nnnc2CN(Cc2cc3ccc(C)cc3[nH]c2=O)C2CCCC2)cc1	17	21	82*	6	-3	13
